Assay results published in paper PMC9271465 (ESMO Open, 2022).

Experiments:
wild-type EGFR = wild-type EGFR (Homo sapiens, UniProt P00533); assay: kinase inhibition, wild-type EGFR; format: biochemical; conditions: read-out: IC50 against wild-type EGFR; kinase level; unpublished data
[1] = phase I dose-escalation: safety and tolerability; format: in vivo, patients
In short: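 Patients receiving ≥1 oral dose (25–300 mg/day) formed the safety set. Dosing was a single dose on day 1, then 21-day continuous daily dosing after 7 days. AEs graded by CTCAE v4.03. DLT window ran from day 1 of cycle 0 to day 21 of cycle 1 (28 days). ECGs were taken before and 1, 2, 4, 6, 10 and 24 h after the first dose.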

Chain of wild-type EGFR (P00533 25-1210): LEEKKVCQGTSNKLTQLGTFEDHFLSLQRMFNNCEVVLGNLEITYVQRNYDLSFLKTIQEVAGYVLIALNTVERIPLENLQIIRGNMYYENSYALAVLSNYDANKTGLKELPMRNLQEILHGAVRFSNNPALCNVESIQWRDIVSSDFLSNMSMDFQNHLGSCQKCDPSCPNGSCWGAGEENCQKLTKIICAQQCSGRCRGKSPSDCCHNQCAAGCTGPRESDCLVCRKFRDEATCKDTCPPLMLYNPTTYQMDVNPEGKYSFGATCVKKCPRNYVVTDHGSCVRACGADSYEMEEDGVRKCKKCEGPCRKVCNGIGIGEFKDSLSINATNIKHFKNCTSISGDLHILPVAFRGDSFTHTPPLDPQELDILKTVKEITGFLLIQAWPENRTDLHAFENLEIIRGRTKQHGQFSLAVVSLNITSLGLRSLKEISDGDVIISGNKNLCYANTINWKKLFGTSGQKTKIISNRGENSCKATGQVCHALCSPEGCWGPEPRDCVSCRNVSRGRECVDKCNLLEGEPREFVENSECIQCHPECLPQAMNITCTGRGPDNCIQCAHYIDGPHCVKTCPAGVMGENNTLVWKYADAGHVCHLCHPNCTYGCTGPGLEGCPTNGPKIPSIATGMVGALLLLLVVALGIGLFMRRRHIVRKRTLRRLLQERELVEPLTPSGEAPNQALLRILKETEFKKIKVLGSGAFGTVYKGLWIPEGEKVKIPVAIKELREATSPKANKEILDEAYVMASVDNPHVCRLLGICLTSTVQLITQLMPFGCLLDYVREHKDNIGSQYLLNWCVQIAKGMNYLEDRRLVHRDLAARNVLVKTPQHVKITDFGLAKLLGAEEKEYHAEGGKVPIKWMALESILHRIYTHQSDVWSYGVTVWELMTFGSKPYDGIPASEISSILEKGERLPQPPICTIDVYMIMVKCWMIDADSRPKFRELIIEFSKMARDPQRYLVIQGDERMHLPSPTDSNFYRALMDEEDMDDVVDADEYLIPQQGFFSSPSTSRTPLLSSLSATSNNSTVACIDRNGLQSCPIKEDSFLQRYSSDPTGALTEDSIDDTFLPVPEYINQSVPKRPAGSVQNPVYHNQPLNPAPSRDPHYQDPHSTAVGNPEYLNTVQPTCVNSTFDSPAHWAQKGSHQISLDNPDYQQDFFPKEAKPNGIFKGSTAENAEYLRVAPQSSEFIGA

Structure (SMILES): C=CC(=O)Nc1cc(Nc2ncc(Cl)c(Nc3ccccc3C(=O)C(=O)N(C)C)n2)c(OC)cc1N1CCN(C)CC1 [BPI-15086]
- IC50 (wild-type EGFR): 503 nM
- TRAE, Grade 3 and 4: Hyperglycemia ([1]; 25 mg/day (n = 1)): 0 n (%)
- TRAE, Grade 3 and 4: any ([1]; 25 mg/day (n = 1)): 0 n (%)
- TRAE, all grades: Anemia ([1]; 25 mg/day (n = 1)): 0 n (%)
- TRAE, all grades: Decreased appetite ([1]; 25 mg/day (n = 1)): 1 (100.0) n (%)
- TRAE, all grades: Decreased total protein ([1]; 25 mg/day (n = 1)): 0 n (%)
- TRAE, all grades: Diarrhea ([1]; 25 mg/day (n = 1)): 0 n (%)
- TRAE, all grades: Elevated ALT ([1]; 25 mg/day (n = 1)): 0 n (%)
- TRAE, all grades: Elevated blood glucose ([1]; 25 mg/day (n = 1)): 0 n (%)
- TRAE, all grades: Elevated blood triglycerides ([1]; 25 mg/day (n = 1)): 0 n (%)
- TRAE, all grades: Elevated blood uric acid ([1]; 25 mg/day (n = 1)): 0 n (%)
- TRAE, all grades: Elevated conjugated bilirubin ([1]; 25 mg/day (n = 1)): 0 n (%)
- TRAE, all grades: Elevated serum creatinine ([1]; 25 mg/day (n = 1)): 0 n (%)
- TRAE, all grades: Elevated γ-glutamyltransferase ([1]; 25 mg/day (n = 1)): 0 n (%)
- TRAE, all grades: Hyperglycemia ([1]; 25 mg/day (n = 1)): 0 n (%)
- TRAE, all grades: Hypoalbuminemia ([1]; 25 mg/day (n = 1)): 0 n (%)
- TRAE, all grades: Nausea ([1]; 25 mg/day (n = 1)): 0 n (%)
- TRAE, all grades: Proteinuria ([1]; 25 mg/day (n = 1)): 0 n (%)
- TRAE, all grades: Vomiting ([1]; 25 mg/day (n = 1)): 0 n (%)
- TRAE, all grades: any ([1]; 25 mg/day (n = 1)): 1 (100.0) n (%)
- TRAE, Grade 3 and 4: Hyperglycemia ([1]; 50 mg/day (n = 3)): 0 n (%)
- TRAE, Grade 3 and 4: any ([1]; 50 mg/day (n = 3)): 0 n (%)
- TRAE, all grades: Anemia ([1]; 50 mg/day (n = 3)): 0 n (%)
- TRAE, all grades: Decreased appetite ([1]; 50 mg/day (n = 3)): 0 n (%)
- TRAE, all grades: Decreased total protein ([1]; 50 mg/day (n = 3)): 0 n (%)
- TRAE, all grades: Diarrhea ([1]; 50 mg/day (n = 3)): 0 n (%)
- TRAE, all grades: Elevated ALT ([1]; 50 mg/day (n = 3)): 0 n (%)
- TRAE, all grades: Elevated blood glucose ([1]; 50 mg/day (n = 3)): 1 (33.3) n (%)
- TRAE, all grades: Elevated blood triglycerides ([1]; 50 mg/day (n = 3)): 0 n (%)
- TRAE, all grades: Elevated blood uric acid ([1]; 50 mg/day (n = 3)): 0 n (%)
- TRAE, all grades: Elevated conjugated bilirubin ([1]; 50 mg/day (n = 3)): 0 n (%)
- TRAE, all grades: Elevated serum creatinine ([1]; 50 mg/day (n = 3)): 1 (33.3) n (%)
- TRAE, all grades: Elevated γ-glutamyltransferase ([1]; 50 mg/day (n = 3)): 0 n (%)
- TRAE, all grades: Hyperglycemia ([1]; 50 mg/day (n = 3)): 0 n (%)
- TRAE, all grades: Hypoalbuminemia ([1]; 50 mg/day (n = 3)): 0 n (%)
- TRAE, all grades: Nausea ([1]; 50 mg/day (n = 3)): 1 (33.3) n (%)
- TRAE, all grades: Proteinuria ([1]; 50 mg/day (n = 3)): 0 n (%)
- TRAE, all grades: Vomiting ([1]; 50 mg/day (n = 3)): 0 n (%)
- TRAE, all grades: any ([1]; 50 mg/day (n = 3)): 2 (66.7) n (%)
- TRAE, Grade 3 and 4: Hyperglycemia ([1]; 100 mg/day (n = 3)): 0 n (%)
- TRAE, Grade 3 and 4: any ([1]; 100 mg/day (n = 3)): 0 n (%)
- TRAE, all grades: Anemia ([1]; 100 mg/day (n = 3)): 0 n (%)
- TRAE, all grades: Decreased appetite ([1]; 100 mg/day (n = 3)): 0 n (%)
- TRAE, all grades: Decreased total protein ([1]; 100 mg/day (n = 3)): 1 (33.3) n (%)
- TRAE, all grades: Diarrhea ([1]; 100 mg/day (n = 3)): 0 n (%)
- TRAE, all grades: Elevated ALT ([1]; 100 mg/day (n = 3)): 0 n (%)
- TRAE, all grades: Elevated blood glucose ([1]; 100 mg/day (n = 3)): 0 n (%)
- TRAE, all grades: Elevated blood triglycerides ([1]; 100 mg/day (n = 3)): 0 n (%)
- TRAE, all grades: Elevated blood uric acid ([1]; 100 mg/day (n = 3)): 1 (33.3) n (%)
- TRAE, all grades: Elevated conjugated bilirubin ([1]; 100 mg/day (n = 3)): 0 n (%)
- TRAE, all grades: Elevated serum creatinine ([1]; 100 mg/day (n = 3)): 1 (33.3) n (%)
- TRAE, all grades: Elevated γ-glutamyltransferase ([1]; 100 mg/day (n = 3)): 0 n (%)
- TRAE, all grades: Hyperglycemia ([1]; 100 mg/day (n = 3)): 0 n (%)
- TRAE, all grades: Hypoalbuminemia ([1]; 100 mg/day (n = 3)): 0 n (%)
- TRAE, all grades: Nausea ([1]; 100 mg/day (n = 3)): 1 (33.3) n (%)
- TRAE, all grades: Proteinuria ([1]; 100 mg/day (n = 3)): 0 n (%)
- TRAE, all grades: Vomiting ([1]; 100 mg/day (n = 3)): 1 (33.3) n (%)
- TRAE, all grades: any ([1]; 100 mg/day (n = 3)): 3 (100.0) n (%)
- TRAE, Grade 3 and 4: Hyperglycemia ([1]; 200 mg/day (n = 7)): 0 n (%)
- TRAE, Grade 3 and 4: any ([1]; 200 mg/day (n = 7)): 0 n (%)
- TRAE, all grades: Anemia ([1]; 200 mg/day (n = 7)): 3 (42.9) n (%)
- TRAE, all grades: Decreased appetite ([1]; 200 mg/day (n = 7)): 1 (14.3) n (%)
- TRAE, all grades: Decreased total protein ([1]; 200 mg/day (n = 7)): 2 (28.6) n (%)
- TRAE, all grades: Diarrhea ([1]; 200 mg/day (n = 7)): 2 (28.6) n (%)
- TRAE, all grades: Elevated ALT ([1]; 200 mg/day (n = 7)): 1 (14.3) n (%)
- TRAE, all grades: Elevated blood glucose ([1]; 200 mg/day (n = 7)): 2 (28.6) n (%)
- TRAE, all grades: Elevated blood triglycerides ([1]; 200 mg/day (n = 7)): 2 (28.6) n (%)
- TRAE, all grades: Elevated blood uric acid ([1]; 200 mg/day (n = 7)): 3 (42.9) n (%)
- TRAE, all grades: Elevated conjugated bilirubin ([1]; 200 mg/day (n = 7)): 2 (28.6) n (%)
- TRAE, all grades: Elevated serum creatinine ([1]; 200 mg/day (n = 7)): 2 (28.6) n (%)
- TRAE, all grades: Elevated γ-glutamyltransferase ([1]; 200 mg/day (n = 7)): 2 (28.6) n (%)
- TRAE, all grades: Hyperglycemia ([1]; 200 mg/day (n = 7)): 0 n (%)
- TRAE, all grades: Hypoalbuminemia ([1]; 200 mg/day (n = 7)): 5 (71.4) n (%)
- TRAE, all grades: Nausea ([1]; 200 mg/day (n = 7)): 1 (14.3) n (%)
- TRAE, all grades: Proteinuria ([1]; 200 mg/day (n = 7)): 3 (42.9) n (%)
- TRAE, all grades: Vomiting ([1]; 200 mg/day (n = 7)): 1 (14.3) n (%)
- TRAE, all grades: any ([1]; 200 mg/day (n = 7)): 7 (100.0) n (%)
- TRAE, Grade 3 and 4: Hyperglycemia ([1]; 300 mg/day (n = 3)): 1 (33.3) n (%)
- TRAE, Grade 3 and 4: any ([1]; 300 mg/day (n = 3)): 1 (33.3) n (%)
- TRAE, all grades: Anemia ([1]; 300 mg/day (n = 3)): 0 n (%)
- TRAE, all grades: Decreased appetite ([1]; 300 mg/day (n = 3)): 3 (100.0) n (%)
- TRAE, all grades: Decreased total protein ([1]; 300 mg/day (n = 3)): 0 n (%)
- TRAE, all grades: Diarrhea ([1]; 300 mg/day (n = 3)): 1 (33.3) n (%)
- TRAE, all grades: Elevated ALT ([1]; 300 mg/day (n = 3)): 1 (33.3) n (%)
- TRAE, all grades: Elevated blood glucose ([1]; 300 mg/day (n = 3)): 0 n (%)
- TRAE, all grades: Elevated blood triglycerides ([1]; 300 mg/day (n = 3)): 0 n (%)
- TRAE, all grades: Elevated blood uric acid ([1]; 300 mg/day (n = 3)): 0 n (%)
- TRAE, all grades: Elevated conjugated bilirubin ([1]; 300 mg/day (n = 3)): 0 n (%)
- TRAE, all grades: Elevated serum creatinine ([1]; 300 mg/day (n = 3)): 0 n (%)
- TRAE, all grades: Elevated γ-glutamyltransferase ([1]; 300 mg/day (n = 3)): 0 n (%)
- TRAE, all grades: Hyperglycemia ([1]; 300 mg/day (n = 3)): 3 (100.0) n (%)
- TRAE, all grades: Hypoalbuminemia ([1]; 300 mg/day (n = 3)): 0 n (%)
- TRAE, all grades: Nausea ([1]; 300 mg/day (n = 3)): 3 (100.0) n (%)
- TRAE, all grades: Proteinuria ([1]; 300 mg/day (n = 3)): 0 n (%)
- TRAE, all grades: Vomiting ([1]; 300 mg/day (n = 3)): 2 (66.7) n (%)
- TRAE, all grades: any ([1]; 300 mg/day (n = 3)): 3 (100.0) n (%)
- maximum tolerated dose (MTD) ([1]; 25-300 mg/day): not reached
- dose-limiting toxicities (DLTs) ([1]; 28-day evaluation period, any dose level 25-300 mg/day): No DLTs were observed
- treatment-related serious AE (hyperglycemia), patients ([1]; 300-mg/day group): one
- TRAE, Grade 3 and 4: Hyperglycemia ([1]; All (n = 17)): 1 (5.9) n (%)
- TRAE, Grade 3 and 4: any ([1]; All (n = 17)): 1 (5.9) n (%)
- TRAE, all grades: Anemia ([1]; All (n = 17)): 3 (17.6) n (%)
- TRAE, all grades: Decreased appetite ([1]; All (n = 17)): 5 (29.4) n (%)
- TRAE, all grades: Decreased total protein ([1]; All (n = 17)): 3 (17.6) n (%)
- TRAE, all grades: Diarrhea ([1]; All (n = 17)): 3 (17.6) n (%)
- TRAE, all grades: Elevated ALT ([1]; All (n = 17)): 2 (11.8) n (%)
- TRAE, all grades: Elevated blood glucose ([1]; All (n = 17)): 3 (17.6) n (%)
- TRAE, all grades: Elevated blood triglycerides ([1]; All (n = 17)): 2 (11.8) n (%)
- TRAE, all grades: Elevated blood uric acid ([1]; All (n = 17)): 4 (23.5) n (%)
- TRAE, all grades: Elevated conjugated bilirubin ([1]; All (n = 17)): 2 (11.8) n (%)
- TRAE, all grades: Elevated serum creatinine ([1]; All (n = 17)): 4 (23.5) n (%)
- TRAE, all grades: Elevated γ-glutamyltransferase ([1]; All (n = 17)): 2 (11.8) n (%)
- TRAE, all grades: Hyperglycemia ([1]; All (n = 17)): 3 (17.6) n (%)
- TRAE, all grades: Hypoalbuminemia ([1]; All (n = 17)): 5 (29.4) n (%)
- TRAE, all grades: Nausea ([1]; All (n = 17)): 6 (35.3) n (%)
- TRAE, all grades: Proteinuria ([1]; All (n = 17)): 3 (17.6) n (%)
- TRAE, all grades: Vomiting ([1]; All (n = 17)): 4 (23.5) n (%)
- TRAE, all grades: any ([1]; All (n = 17)): 16 (94.1) n (%)
- AEs leading to drug discontinuation ([1]; all 17 patients): no adverse events (AEs) causing drug discontinuation were seen
- TRAE: anemia, patients ([1]; all 17 patients): 17.6%
- TRAE: decreased appetite, patients ([1]; all 17 patients): 29.4%
- TRAE: decreased total protein, patients ([1]; all 17 patients): 17.6%
- TRAE: diarrhea, patients ([1]; all 17 patients): 17.6%
- TRAE: elevated alanine aminotransferase, patients ([1]; all 17 patients): 11.8%
- TRAE: elevated blood glucose, patients ([1]; all 17 patients): 17.6%
- TRAE: elevated blood triglycerides, patients ([1]; all 17 patients): 11.8%
- TRAE: elevated blood uric acid, patients ([1]; all 17 patients): 23.5%
- TRAE: elevated conjugated bilirubin, patients ([1]; all 17 patients): 11.8%
- TRAE: elevated serum creatinine, patients ([1]; all 17 patients): 23.5%
- TRAE: elevated γ-glutamyltransferase, patients ([1]; all 17 patients): 11.8%
- TRAE: hyperglycemia, patients ([1]; all 17 patients): 17.6%
- TRAE: hypoalbuminemia, patients ([1]; all 17 patients): 29.4%
- TRAE: nausea, patients ([1]; all 17 patients): 35.3%
- TRAE: proteinuria, patients ([1]; all 17 patients): 17.6%
- TRAE: vomiting, patients ([1]; all 17 patients): 23.5%
- patients with diarrhea ([1]; all 17 patients): 3/17
- patients with rash/pruritis ([1]; all 17 patients): no patient
- Serious AEs, patients ([1]; all 17 patients (two patients)): 11.8%
